Activity calls are given as the source filed them. The rule behind the calls is not given here.
How the values were obtained:
[1] = target: T1, Estrogen receptor (Homo sapiens) (UniProt P03372); test: Antiestrogenic activity at human recombinant estrogen receptor alpha assessed as inhibition of recruitment of LxxLL-containing coactivators after 30 mins by ELISA in presence of estradiol
T1 sequence (whole entry): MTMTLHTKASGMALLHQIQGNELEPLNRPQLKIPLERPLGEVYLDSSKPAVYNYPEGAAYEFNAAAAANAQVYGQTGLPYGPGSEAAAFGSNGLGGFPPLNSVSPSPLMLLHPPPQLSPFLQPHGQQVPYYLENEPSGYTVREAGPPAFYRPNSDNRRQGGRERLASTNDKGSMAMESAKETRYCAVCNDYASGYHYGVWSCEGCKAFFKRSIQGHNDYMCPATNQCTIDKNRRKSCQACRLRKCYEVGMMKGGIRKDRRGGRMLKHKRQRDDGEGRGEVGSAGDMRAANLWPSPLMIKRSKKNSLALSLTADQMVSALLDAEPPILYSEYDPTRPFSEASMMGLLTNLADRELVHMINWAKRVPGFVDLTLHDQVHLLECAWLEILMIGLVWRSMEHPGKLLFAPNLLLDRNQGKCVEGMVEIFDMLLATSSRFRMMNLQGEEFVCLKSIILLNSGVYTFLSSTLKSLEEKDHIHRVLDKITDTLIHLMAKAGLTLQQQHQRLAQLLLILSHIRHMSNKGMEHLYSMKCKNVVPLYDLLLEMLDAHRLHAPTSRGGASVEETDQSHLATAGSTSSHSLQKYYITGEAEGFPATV

MCF7 [2] = test: Down regulation of estrogen receptor alpha expression in human MCF7 cells at 100 nM after 24 hrs by immunofluorescence staining; format: functional, cell-based
Procedure, shortened: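 MCF-7 cells treated 24 h at 100 nM, untreated control; ERα shown by immunofluorescence with HC-20 antiserum, Texas Red labeling.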

[3] = target: T1, Estrogen receptor (Homo sapiens); test: Displacement of [3H]estradiol from human recombinant estrogen receptor alpha by radiometric assay relative to estradiol
Procedure, shortened: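 Purified recombinant human ERα; competition with [3H]E2 binding at 0 °C; inhibition curves give relative binding affinity (RBA).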

MCF7 [4] = test: Down regulation of estrogen receptor alpha expression in human MCF7 cells after 24 hrs by Western blot analysis; format: functional, cell-based
Procedure, shortened: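 MCF-7 breast carcinoma cells exposed to increasing concentrations of each compound for 24 h, with untreated control cultures kept in parallel. Equal amounts of solubilized protein were analysed for ERα by Western blotting. The experiment was done twice.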

[5] = target: T1, Estrogen receptor (Homo sapiens); test: Binding affinity to estrogen receptor alpha in human MCF7 cells assessed as inhibition of [3H]E2 accumulation after 45 mins by whole cell competition binding assay; format: cell-based
Procedure, shortened: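 Intact MCF-7 cells incubated 45 min with [3H]E2 at 1 nM, alone (control) or with competitor at 1 nM to 1 µM; cellular [3H]E2 accumulation measured, with unlabeled E2 as reference.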

MCF7 [6] = test: Antiproliferative activity against human MCF7 cells after 3 days at 10 nM by crystal violet staining; format: functional, cell-based
MCF7 [7] = test: Antiproliferative activity against estradiol-stimulated human MCF7 cells after 3 days at 10 nM by crystal violet staining; format: functional, cell-based
[8] = target: T1, Estrogen receptor (Homo sapiens); test: Antiestrogenic activity at human recombinant estrogen receptor alpha assessed as inhibition of recruitment of LxxLL-containing coactivators after 30 mins by ELISA in absence of estradiol
MCF7 [9] = test: Suppression of estradiol-induced down regulation of estrogen receptor alpha expression in human MCF7 cells at 1 uM after 24 hrs by Western blot analysis; format: functional, cell-based
Procedure, shortened: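 Western blot of ERα in MCF-7 cells after 24 h with compound at 1 µM, alone or with 10 nM E2; equal protein loading; experiment done twice.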

MCF7 [10] = test: Suppression of estradiol-induced down regulation of estrogen receptor alpha expression in human MCF7 cells at 1 uM after 24 hrs by immunofluorescence staining; format: functional, cell-based
Procedure, shortened: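 ERα immunofluorescence (HC-20 antiserum, Texas Red) in MCF-7 cells after 24 h with E2 at 1 nM and/or compound at 1 µM; untreated control included.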

MCF7 [11] = test: Down regulation of estrogen receptor alpha expression in human MCF7 cells after 24 hrs by Western blot analysis in presence of 3,17beta-dihydroxy-11beta-[4,4,5,5,6,6,7,7-octafluoro-9-(4,4,5,5,5-pentafluoropentane-1-sulfinyl)nonyl]estra-1,3,5(10)-triene; format: functional, cell-based
Procedure, shortened: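 MCF-7 cells exposed 24 h to increasing concentrations, untreated cultures run in parallel; equal amounts of solubilized protein Western blotted for ERα; experiment done twice.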

| SMILES | Activity [1] | Activity (MCF7 [2]) | relative binding affinity (RBA) [3] | Activity (MCF7 [4]) | Activity [5] | Activity (MCF7 [6]) | Activity (MCF7 [7]) | Activity [8] | Activity (MCF7 [9]) | Activity (MCF7 [10]) | Activity (MCF7 [11]) |
| --- | --- | --- | --- | --- | --- | --- | --- | --- | --- | --- | --- |
| C[C@]12C[C@H](CCCCCCCCC[S+]([O-])CCCC(F)(F)C(F)(F)F)[C@@H]3c4ccc(O)cc4CC[C@H]3[C@@H]1CC[C@@H]2O (stereo partly specified) | Active | Active | 6 | Active | Active | Active | Active | Active | – | – | – |
| C[C@]12C[C@H](CCCC(F)(F)C(F)(F)C(F)(F)C(F)(F)CC[S+]([O-])CCCC(F)(F)C(F)(F)F)[C@@H]3c4ccc(O)cc4CC[C@H]3[C@@H]1CC[C@@H]2O (stereo partly specified) | Active | inactive | 2 | – | – | Active | – | Active | Active | Active | inactive |
| C[C@]12CC[C@@H]3c4ccc(O)cc4C[C@@H](CCCCCCCCC[S+]([O-])CCCC(F)(F)C(F)(F)F)[C@H]3[C@@H]1CC[C@@H]2O (stereo partly specified) | – | Active | 10 | Active | – | Active | Active | – | – | – | – |

— ChEMBL document CHEMBL1143370, “Effect of fluorination on the pharmacological profile of 11beta isomers of fulvestrant in breast carcinoma cells” (J Med Chem, 2009)
